From ChEMBL document CHEMBL3286143, “Minimizing the Contribution of Enterohepatic Recirculation to Clearance in Rat for the NCINI Class of Inhibitors of HIV” (ACS Med Chem Lett, 2014)

Tested on: Human immunodeficiency virus 1
Test: Antiviral activity against HIV1 NL4.3 harboring integrase T124/T125 mutant
Assay type: functional, organism-based
Conditions: Human immunodeficiency virus 1, NL4.3
How it was run: (§1)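 Cell-based antiviral assay giving EC50 (nM) against wild-type NL4.3 (IN T124/T125) or recombinant NL4.3 engineered to carry the naturally polymorphic integrase residues at positions 124 and 125.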
For Cc1cc(-c2nc(C)c([C@H](OC(C)(C)C)C(=O)O)c(-c3ccc4c(c3)CCCO4)c2C)ccc1Cl, the EC50 was 0.0058 µM. In the case of Cc1ccc(-c2nc(C)c([C@H](OC(C)(C)C)C(=O)O)c(-c3ccc(Cl)cc3)c2C)cc1C, the EC50 is reported as 0.014 µM. Cc1nc2c(ccc3ccccc32)c(-c2ccc3c(c2)CCCO3)c1[C@H](OC(C)(C)C)C(=O)O showed an EC50 of 0.062 µM. Cc1noc(C)c1-c1ccc(-c2nc(C)c([C@H](OC(C)(C)C)C(=O)O)c(-c3ccc4c(c3)CCCO4)c2C)cc1 showed an EC50 of 0.0055 µM. Cc1nc(-c2cccc(-c3cnn(C)c3)c2)c(C)c(-c2ccc3c(c2)CCCO3)c1[C@H](OC(C)(C)C)C(=O)O gave an EC50 of 0.024 µM.

Tested on: Human immunodeficiency virus 1
Test: Antiviral activity against HIV1 NL4.3 harboring integrase T124/A125 mutant
Assay type: functional, organism-based
Conditions: Human immunodeficiency virus 1, NL4.3
How it was run: as §1
Work on Cc1nc2c(ccc3ccccc32)c(-c2ccc3c(c2)CCCO3)c1[C@H](OC(C)(C)C)C(=O)O yielded an EC50 of 0.063 µM.

Tested on: not listed separately
Test: Half life in rat liver microsomes
Assay type: ADME
Conditions: not given
Cc1ccc(-c2nc(C)c([C@H](OC(C)(C)C)C(=O)O)c(-c3ccc(Cl)cc3)c2C)cc1C showed a half-life of 51 min.

Molecular target: T1, Human immunodeficiency virus type 1 integrase (Human immunodeficiency virus 1, UniProt Q7ZJM1)
T1 sequence (Q7ZJM1 whole entry): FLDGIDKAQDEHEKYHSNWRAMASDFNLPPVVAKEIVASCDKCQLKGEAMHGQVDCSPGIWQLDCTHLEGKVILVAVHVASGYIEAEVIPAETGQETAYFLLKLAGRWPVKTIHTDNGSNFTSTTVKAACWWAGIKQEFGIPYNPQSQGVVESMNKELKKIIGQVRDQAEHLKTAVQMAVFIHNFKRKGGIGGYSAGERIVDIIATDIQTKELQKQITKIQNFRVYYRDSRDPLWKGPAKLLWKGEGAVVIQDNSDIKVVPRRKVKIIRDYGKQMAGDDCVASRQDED
Test: Apparent binding affinity to Trx-His-tagged HIV integrase
Conditions: read-out: Kd(app)
How it was run: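 Apparent dissociation constant from the same displacement assay, run instead with a thioredoxin-tagged His6 integrase construct.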
Compound Cc1cc(-c2nc(C)c([C@H](OC(C)(C)C)C(=O)O)c(-c3ccc4c(c3)CCCO4)c2C)ccc1Cl has a Kd of 0.017 µM. For Cc1ccc(-c2nc(C)c([C@H](OC(C)(C)C)C(=O)O)c(-c3ccc(Cl)cc3)c2C)cc1C, the Kd was 0.04 µM. Cc1nc(-c2cccc(-c3cnn(C)c3)c2)c(C)c(-c2ccc3c(c2)CCCO3)c1[C@H](OC(C)(C)C)C(=O)O gave a Kd of 0.059 µM.

Molecular target: T1, Human immunodeficiency virus type 1 integrase
Test: Apparent binding affinity to His-tagged HIV integrase
Conditions: read-out: Kd(app)
Cc1nc2c(ccc3ccccc32)c(-c2ccc3c(c2)CCCO3)c1[C@H](OC(C)(C)C)C(=O)O showed a Kd of 0.18 µM.

Tested on: Human immunodeficiency virus 1
Test: Antiviral activity against HIV1 NL4.3 harboring integrase N124/T125 mutant
Assay type: functional, organism-based
Conditions: Human immunodeficiency virus 1, NL4.3
How it was run: as §1
Cc1cc(-c2nc(C)c([C@H](OC(C)(C)C)C(=O)O)c(-c3ccc4c(c3)CCCO4)c2C)ccc1Cl showed an EC50 of 0.96 µM. Cc1ccc(-c2nc(C)c([C@H](OC(C)(C)C)C(=O)O)c(-c3ccc(Cl)cc3)c2C)cc1C showed an EC50 of 2.7 µM. Compound Cc1noc(C)c1-c1ccc(-c2nc(C)c([C@H](OC(C)(C)C)C(=O)O)c(-c3ccc4c(c3)CCCO4)c2C)cc1 has an EC50 of 0.39 µM. Compound Cc1nc(-c2cccc(-c3cnn(C)c3)c2)c(C)c(-c2ccc3c(c2)CCCO3)c1[C@H](OC(C)(C)C)C(=O)O has an EC50 of 0.92 µM.

Tested on: not listed separately
Test: Half life in human liver microsomes
Assay type: ADME
Conditions: not given
Cc1cc(-c2nc(C)c([C@H](OC(C)(C)C)C(=O)O)c(-c3ccc4c(c3)CCCO4)c2C)ccc1Cl gave a half-life of 43 min. For Cc1ccc(-c2nc(C)c([C@H](OC(C)(C)C)C(=O)O)c(-c3ccc(Cl)cc3)c2C)cc1C, the half-life was 77 min.
